# Measured values reported in ChEMBL document CHEMBL1221229, “Phloroglucinol glycosides from the fresh fruits of Eucalyptus maideni” (J Nat Prod, 2010).
# Active and inactive are the calls of the source. The calls are words filed in the database; no cut-off is given here.
# Legend:
# Human alphaherpesvirus 1 = experiment: Antiviral activity against HSV1 infected african green monkey Vero cells assessed as reduction of plaque formation after 3 days by using crystal violet stain; format: functional, organism-based
# Method in brief: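 Vero cells in 24-well plates, grown 24 h, then infected with 30 PFU HSV-1 alongside serial sample dilutions in DMEM with 2% FBS (pH 7.2, NaHCO3/Hepes). The wells were overlaid with 1% methylcellulose medium and incubated 3 days. Monolayers were formalin-fixed and crystal violet-stained, and plaques counted by microscope. The 100% plaque-reducing concentration was read from graphic plots. Aciclovir was the positive control.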
# [1] = Cytotoxicity against african green monkey Vero cells after 3 days by MTT assay; format: cell-based; conditions: chlorocebus sabaeus, read-out: MNCC
# Method in brief: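 Confluent Vero monolayers in 96-well plates were exposed in triplicate to serial sample dilutions in DMEM with 2% FBS (pH 7.2) for 3 days. MTT (5 mg/mL in PBS) was added for 4 h, and formazan was dissolved in DMSO with OD read at 540/630 nm. The value is the maximal concentration without cytotoxic effect relative to medium control.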
Compound,inhibition (Human alphaherpesvirus 1),MNTC at 72 h [1] [µM],TIC (Human alphaherpesvirus 1) [mM]
O=c1cc(-c2cc(O)c(O)c(O[C@@H]3O[C@H](CO)[C@@H](O)[C@H](O)[C@H]3O)c2)oc2cc(O)cc(O)c12,inactive,430,
O=c1cc(-c2ccc(O)c(O[C@@H]3O[C@H](CO)[C@@H](O)[C@H](O)[C@H]3O)c2)oc2cc(O)cc(O)c12,inactive,450,
COc1c(O)cc2c(=O)oc3c(O[C@@H]4O[C@@H](C)[C@H](O)[C@@H](O)[C@H]4O)c(O)cc4c(=O)oc1c2c34,inactive,430,
O=C[C@H](O)[C@@H](O)[C@H](O)[C@H](O)COC(=O)c1cc(O)c(O)c(O)c1,inactive,9,
O=c1c(O[C@@H]2O[C@H](CO)[C@@H](O)[C@H](O)[C@H]2O[C@@H]2OC[C@@H](O)[C@H](O)[C@H]2O)c(-c2ccc(O)c(O)c2)oc2cc(O)cc(O)c12,inactive,370,
CC(C)(O)[C@H]1CC=C(C(=O)OC[C@H]2O[C@@H](OC(=O)[C@H]3CC[C@H](C(C)(C)O)CC3)[C@H](O)[C@@H](O)[C@@H]2O)CC1,inactive,,
CC(C)(O)[C@H]1CC=C(C(=O)OC[C@H]2O[C@@H](Oc3c(O)cc(C(=O)O)cc3O)[C@H](O)[C@@H](O)[C@@H]2O)CC1,inactive,,
CC(C)(O)[C@H]1CC=C(C(=O)OC[C@H]2O[C@@H](Oc3cc(C(=O)O)cc(O)c3O)[C@H](O)[C@@H](O)[C@@H]2O)CC1,inactive,,
COc1cc([C@@H]2c3cc(O)c(OC)cc3C[C@H](CO)[C@H]2CO[C@@H]2O[C@H](CO)[C@@H](O)[C@H](O)[C@H]2O)ccc1O,inactive,,
CC(C)(O)C1CC=C(C(=O)O)CC1 (racemic),inactive,> 1090,
O=C(O)c1cc(O)c(O)c(O)c1 [GALLIC ACID],inactive,590,
O=c1c(O[C@@H]2O[C@H](CO)[C@@H](O)[C@H](O)[C@H]2O)c(-c2ccc(O)c(O)c2)oc2cc(O)cc(O)c12 [ISOQUERCETIN],inactive,430,
O=c1cc(-c2ccc(O)c(O)c2)oc2cc(O)cc(O)c12 [LUTEOLIN],inactive,700,
O=c1c(O)c(-c2cc(O)c(O)c(O)c2)oc2cc(O)cc(O)c12 [MYRICETIN],,310,0.31
O=c1c(O)c(-c2ccc(O)c(O)c2)oc2cc(O)cc(O)c12 [QUERCETIN],,< 20,0.33
O=c1cc(-c2cc(O)c(O)c(O)c2)oc2cc(O)cc(O)c12 [TRICETIN],inactive,40,
